Laboratory results from PubChem BioAssay.
Calls of active or inactive are those of the source.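 How the source made its calls, unless noted: active means inhibition at or above 50% relative to wild type and mutant plate controls; inactive means inhibition below 50%.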

Key:
[1] = inhibitors of TNFa-induced NFkB p65 translocation, primary screen, imaging, HUVEC, MLSMR starter and 10KST1 sets (AID 438;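 active means inhibition above 20% together with a positive visual image hit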;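 further: compound added about 3h40 before a 20 min TNFalpha stimulation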;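 on inhibition: signal is the nuclear over cytoplasmic p65 intensity ratio per well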); settings: HUVEC TNFa-induced p65 nuclear translocation; cell count: measured here: nuclei count (cytotoxicity indicator), at 2.08 µM; inhibition: at 2 µM, stronger effect = higher value, 0% TNFa-plus-vehicle, 100% no-TNFa wells
[2] = endothelial E-selectin expression blockers – imaging, HUVEC, immunofluorescence, MLSMR starter and 10KST1 sets, primary screen (AID 487;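 active means visually confirmed hit in the image check and inhibition above 20%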;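 on inhibition: signal is fraction of cell area covered by stained E-selectin grains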;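 on nuclei count: 100% = median nuclei count of all wells on the same plate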); settings: HUVEC TNFalpha-induced E-selectin immunofluorescence imaging, at 2 µM; inhibition: stronger effect = higher value; nuclei count: measured here: cell number, toxicity
[3] = Primary imaging screen for DUSP6 inhibitors that restore phospho-Erk in transfected HeLa cells, chemical complementation (AID 609;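 active means compounds giving at least 50% inhibition in the cell-based MKP-3 phosphatase rescue imaging test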;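 on inhibition: phospho-Erk level distribution per well compared with pooled transfected vehicle control wells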); settings: HeLa MKP-3 transfected, phospho-Erk imaging KS statistic, at 10 µM, cells stimulated with TPA for 15 min
[4] = molecular target: Dual specificity protein phosphatase 6 (Homo sapiens) (UniProt Q16828); assay: as above; settings: HeLa MKP-3 transfected, phospho-Erk imaging KS statistic; at 10 µM; stronger effect = higher value; cells stimulated with TPA for 15 min
Dual specificity protein phosphatase 6 (Homo sapiens), sequence (Q16828 whole entry, looked up): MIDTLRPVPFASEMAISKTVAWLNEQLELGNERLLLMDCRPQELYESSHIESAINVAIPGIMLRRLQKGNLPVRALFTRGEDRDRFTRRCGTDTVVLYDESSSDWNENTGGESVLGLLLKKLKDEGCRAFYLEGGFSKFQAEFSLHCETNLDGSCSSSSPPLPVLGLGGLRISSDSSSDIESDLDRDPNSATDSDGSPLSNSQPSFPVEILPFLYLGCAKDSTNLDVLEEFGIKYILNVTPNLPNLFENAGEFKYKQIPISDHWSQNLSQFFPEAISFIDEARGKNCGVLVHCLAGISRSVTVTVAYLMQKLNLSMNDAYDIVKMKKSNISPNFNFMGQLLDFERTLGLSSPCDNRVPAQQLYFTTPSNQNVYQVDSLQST

[5] = molecular target: Voltage-gated potassium channel subunit beta-2 (Rattus norvegicus) (UniProt P62483); assay: inhibitors of rat Kvbeta2 reductase activity – biochemical, NADPH fluorescence, primary screen (AID 622;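 active means fluorescence slope higher than the sample average by over 3 SD, cut at about -0.22 in these data, passing the limit was not always enough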;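 further: slope of raw intensity against log time taken from 70 to 1610 s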); settings: recombinant KvBeta, 4-cyanobenzaldehyde reduction, at 10 µM, stronger effect = higher value
Voltage-gated potassium channel subunit beta-2 (Rattus norvegicus), sequence (P62483 whole entry, looked up): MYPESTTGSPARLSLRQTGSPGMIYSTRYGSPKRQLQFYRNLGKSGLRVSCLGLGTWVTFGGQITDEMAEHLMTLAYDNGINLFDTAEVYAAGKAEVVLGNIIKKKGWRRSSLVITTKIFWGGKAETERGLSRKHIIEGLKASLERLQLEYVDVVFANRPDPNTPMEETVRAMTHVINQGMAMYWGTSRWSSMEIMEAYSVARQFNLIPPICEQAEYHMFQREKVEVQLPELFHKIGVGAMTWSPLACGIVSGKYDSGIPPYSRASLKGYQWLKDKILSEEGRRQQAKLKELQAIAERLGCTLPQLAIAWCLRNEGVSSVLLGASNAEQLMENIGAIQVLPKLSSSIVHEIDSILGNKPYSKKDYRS

[6] = molecular target: Voltage-gated potassium channel subunit beta-2 (Rattus norvegicus) (UniProt P62483); assay: enhancers of rat Kvbeta2 NADPH turnover – biochemical, NADPH fluorescence, primary screen (AID 623;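 active means NADPH fluorescence slope more negative than the mean of all samples by about 3 SD, 99.7% confidence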;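 further: fluorescence intensity change per second fitted from 20 to 320 s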); settings: Recombinant KvBeta, NADPH fluorescence decrease slope, 10 min; at 10 µM; stronger effect = lower value
[7] = molecular target: Muscarinic acetylcholine receptor M4 (Homo sapiens) (UniProt P08173); assay: M4-linked GIRK flux change, two-sided – cell-based, HEK293 M4/GIRK, thallium flux, BTC-AM, M4 allosteric agonist project, primary screen (AID 625;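 active means fluorescence slope after compound addition differing from the mean of all tested samples at 99.7% confidence, mostly higher but some lower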;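 further: thallium influx through GIRK channels coupled to M4 in HEK293 cells with BTC-AM dye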); settings: at 10 µM, actives lie on both sides
Muscarinic acetylcholine receptor M4 (Homo sapiens), sequence (P08173 whole entry, looked up): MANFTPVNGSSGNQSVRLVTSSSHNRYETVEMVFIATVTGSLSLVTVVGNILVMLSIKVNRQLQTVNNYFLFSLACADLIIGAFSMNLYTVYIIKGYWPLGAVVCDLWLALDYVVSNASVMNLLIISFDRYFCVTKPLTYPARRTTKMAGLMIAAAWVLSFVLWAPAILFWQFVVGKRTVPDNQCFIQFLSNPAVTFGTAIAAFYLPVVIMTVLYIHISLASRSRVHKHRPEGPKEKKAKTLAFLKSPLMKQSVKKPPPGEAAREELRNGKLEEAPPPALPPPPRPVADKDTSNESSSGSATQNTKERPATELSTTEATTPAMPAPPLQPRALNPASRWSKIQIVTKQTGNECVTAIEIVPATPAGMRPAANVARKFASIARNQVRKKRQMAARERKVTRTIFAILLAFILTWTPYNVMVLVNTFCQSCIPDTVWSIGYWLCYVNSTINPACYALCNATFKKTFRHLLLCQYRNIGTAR
Summary of the method: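 Material: M4/GIRK1/GIRK2 stable HEK293 cell line. Medium: pH 7.3 thallium assay buffer. Dosing: single compound concentration, 10 µM final. Schedule: 1 h dye loading, 2 min kinetic read. Measured by: kinetic fluorescence with BTC-AM dye. Read-out: post-addition slope, 15–24 s, of baseline-normalized fluorescence. Benchmarks: carbachol and DMSO controls.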

[8] = inhibitors of larval lipid processing in zebrafish, primary screen, whole organism, PED6 fluorescence, gall bladder and intestine (AID 686;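 active means a full or partial loss of lipid-probe fluorescence in the fish gall bladder, intestine or both, judged by eye; inactive means no fluorescence loss, or compound toxic to the fish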;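 further: larvae 5 to 7 days old with five fish per well; signal comes from phospholipase A2 cleavage of quenched PED6 carried via bile; overnight exposure to compound and PED6 before scoring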); settings: Zebrafish larvae PED6 lipid processing, fluorescence scoring; screened at 20 µM (by protocol)
Summary of the method: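 System: live zebrafish larvae aged 5-7 days, whole organism; measure: graded gall bladder and intestinal fluorescence inhibition per well; incubation: overnight exposure; reagent: ingested quenched lipid PED6 at 100 nM; signal: By-eye fluorescence microscopy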

[9] = loss of swimming-algae plug formation – whole organism, Chlamydomonas reinhardtii, WT vs cilia-less mutant, absorbance, 96-well, primary screen (AID 463189); settings: Chlamydomonas reinhardtii gravitaxis, OD600 absorbance, 2 days; at 10 µM; stronger effect = higher value;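 further: 0% = wild type cc124 cells in DMSO and 100% = ciliumless bld1 mutant cells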
[10] = measured here: cell density z-score
[11] = measured here: nuclear c-Myc green intensity z-score
[12] = measured here: nuclear pErk red intensity z-score, stronger effect = higher value

SMILES	cell count [1]	inhibition [1]	inhibition [2]	nuclei count [2]	z-score [3, 10]	z-score [3, 11]	z-score [3, 12]	inhibition [4]	fluorescence slope [5]	NADPH fluorescence slope [6]	fluorescence slope [7]	outcome [8]	inhibition [9]
COCCNc1nc2c(c(=O)n(C)c(=O)n2C)n1Cc1cccc(C(F)(F)F)c1	698	3% (inactive)	-94.2% (inactive)	95.8%	0.711	-1.37	-0.346	7.93% (inactive)	-0.559 (inactive)	-8e-05 (inactive)	0.00743 (inactive)	inactive	36.2% (inactive)
CCCCC(CCC(=O)Nc1ccc(C(=O)OCC)cc1)C(=O)O (stereo unspecified)	378	-11.3% (inactive)	-153% (inactive)	159%	-0.634	-1.85	0.598	-0.608% (inactive)	-0.468 (inactive)	-0.000129 (inactive)	0.00338 (inactive)	inactive	5.13% (inactive)
Cc1cc(=O)oc(C)c1C(=O)NCCc1ccccc1	661	9.3% (inactive)	-1% (inactive)	109%	-0.903	1.05	0.63	5.35% (inactive)	-0.433 (inactive)	-4.2e-05 (inactive)	0.00484 (inactive)	inactive	-7.3% (inactive)
COC(=O)CC1=C(C(=O)OC)C(c2cccc(OCC(N)=O)c2)C(C#N)=C(N)O1 (stereo unspecified)	723	-1% (inactive)	-67.7% (inactive)	186%	-1.4	0.109	1.84	27.5% (inactive)	-0.432 (inactive)	-7e-05 (inactive)	0.00612 (inactive)	inactive	12% (inactive)
CCCCn1c(=O)n(C)c(=O)c2c3c(sc21)COC(C)(C)C3	589	-5.2% (inactive)	-64.5% (inactive)	144%	-0.346	-0.449	-0.806	1.63% (inactive)	-0.447 (inactive)	-1.3e-06 (inactive)	0.00382 (inactive)	inactive	43.8% (inactive)
NC(=O)C1CCN(C2OC(=O)c3ccccc32)CC1 (stereo unspecified)	399	-1.7% (inactive)	-148% (inactive)	160%	0.349	0.288	-0.804	5.65% (inactive)	-0.447 (inactive)	-8.4e-05 (inactive)	0.0046 (inactive)	inactive	33.2% (inactive)
COc1cccc(C(=O)c2sc(NC(C)C)nc2N)c1	637	-11.5% (inactive)	61.3% (inactive)	158%	-0.552	2.2	0.884	-3.95% (inactive)	-0.496 (inactive)	-7.1e-05 (inactive)	0.00607 (inactive)	inactive	-1.39% (inactive)
